Data on 13 compounds can be found in ChEMBL document CHEMBL4049428, “Exploring Derivatives of Quinazoline Alkaloid l-Vasicine as Cap Groups in the Design and Biological Mechanistic Evaluation of Novel Antitumor Histone Deacetylase Inhibitors” (J Med Chem, 2017).

One may read the IC50 as the midpoint of a concentration-inhibition curve.

For test [1], the system named is HL-60. Nature of the test: Induction of mitochondrial membrane potential loss in human HL60 cells at 1 uM measured after 48 hrs by Rh123 dye-based flow cytometric analysis (reference value: 5.6%). The test is classed as functional. Put shortly: (§1)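 Cells seeded in 6-well plates 2-4 h, then 48 h with compound; Rh-123 1 µM added for the final half hour; cells centrifuged, washed twice in PBS, resuspended in PBS, and Ψm loss quantified by flow cytometry as percentage of cells.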
(In general: A flow cytometer gives signals particle by particle.)

Test [2] relates to MOLT-4. Nature of the test: Induction of mitochondrial membrane potential loss in human MOLT4 cells at 1 uM measured after 48 hrs by Rh123 dye-based flow cytometric analysis (reference value: 9.6%). The test is classed as functional. Put shortly:
as §1

Test [3] deals with P388. Nature of the test: Antitumor activity against mouse P388 cells implanted in CDF1 mouse assessed as increase in median survival time at 50 mg/kg, ip administered for 9 consecutive days. Format: functional. The method in brief: (§2)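 P388 leukemia cells were harvested from 6–7-day-old ascites grown in the peritoneum of female DBA/2 mice. Female CDF1 mice (18–23 g) received 5×10^5 cells i.p. on day 0. Next day they were randomized into groups of 7 and dosed i.p. daily for 9 consecutive days; controls got 0.2 ml normal saline. Mortality was followed to day 18, with median survival time and %T/C calculated.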

The test system of test [4] is MIA PaCa-2. Nature of the test: Cytotoxicity against human MIAPaCa2 cells assessed as growth inhibition after 48 hrs by MTT assay. Format: functional, cell-based. The note with it: MIA PaCa-2, 48 h. Put shortly: (§3)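 MTT assay, 48 h exposure; adherent lines seeded 12 h and suspension lines 4 h before compound. Media: RPMI-1640/10% FCS (THP-1, HL-60, Colo-205, Caco-2, A549), DMEM/10% FCS (A549, MIAPaCa-2, MCF-7). MTT 4 h, formazan dissolved in DMSO, absorbance 570 nm. Mean ± S.D of three experiments in triplicate; SAHA 5 µM reference.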
Background: Tetrazolium assays rely on reduction of a dye to a coloured formazan, in cell work by metabolically active cells.

Test [5] concerns HL-60. Nature of the test: Induction of mitochondrial membrane potential loss in human HL60 cells assessed as intact mitochondrial membrane potential at 1 uM measured after 48 hrs by Rh123 dye-based flow cytometric analysis (reference value: 91.3%). Format: functional. Put shortly: as §1
The test system of test [6] is MOLT-4. Nature of the test: Induction of mitochondrial membrane potential loss in human MOLT4 cells assessed as intact mitochondrial membrane potential at 1 uM measured after 48 hrs by Rh123 dye-based flow cytometric analysis (reference value: 90.4%). The test is classed as functional. The method in brief: as §1
For another test, the species on record is Homo sapiens. Nature of the test: Inhibition of HDAC in human HeLa nuclear extract up to 2 uM using Boc-Lys(Ac)-AMC as substrate measured after 30 mins by fluorometric analysis.
A further test deals with MCF7. Nature of the test: Cytotoxicity against human MCF7 cells assessed as growth inhibition at 10 uM after 48 hrs by MTT assay. Format: functional. The note with it: MCF7, 48 h, read-out: GI. Put shortly:
as §3

In test [7] the test system is HL-60. Nature of the test: Cytotoxicity against human HL60 cells assessed as growth inhibition at 10 uM after 48 hrs by MTT assay. Conditions: HL-60, 48 h, read-out: GI. Format: functional. Put shortly:
as §3

A further test has as its system Caco-2. Nature of the test: Cytotoxicity against human Caco2 cells assessed as growth inhibition at 10 uM after 48 hrs by MTT assay. The test is classed as functional. Conditions: Caco-2, 48 h, read-out: GI. The method in brief: as §3
The next test deals with COLO 205. Nature of the test: Cytotoxicity against human COLO205 cells assessed as growth inhibition at 10 uM after 48 hrs by MTT assay. The test is classed as functional. The note with it: COLO 205, 48 h, read-out: GI. The method in brief:
as §3

Another test relates to THP-1. Nature of the test: Cytotoxicity against human THP1 cells assessed as growth inhibition at 10 uM after 48 hrs by MTT assay. The test is classed as functional. Conditions: THP-1, 48 h, read-out: GI. The method in brief:
as §3

Test [8] has as its system MIA PaCa-2. Nature of the test: Cytotoxicity against human MIAPaCa2 cells assessed as growth inhibition at 10 uM after 48 hrs by MTT assay. Format: functional. Conditions: MIA PaCa-2, 48 h, read-out: GI. Put shortly:
as §3

Test [9] has as its system MOLT-4. Nature of the test: Cytotoxicity against human MOLT4 cells assessed as growth inhibition at 10 uM after 48 hrs by MTT assay. The test is classed as functional. Conditions: MOLT-4, 48 h, read-out: GI.
The test system of a further test is PC-3. Nature of the test: Cytotoxicity against human PC3 cells assessed as growth inhibition at 10 uM after 48 hrs by MTT assay. The test is classed as functional. The note with it: PC-3, 48 h, read-out: GI.
The test system of the next test is A549. Nature of the test: Cytotoxicity against human A549 cells assessed as growth inhibition at 10 uM after 48 hrs by MTT assay. Format: functional. The note with it: A549, 48 h, read-out: GI. Put shortly: as §3
Test [10] deals with P388. Nature of the test: Antitumor activity against mouse P388 cells implanted in CDF1 mouse assessed as increase in median survival time at 20 mg/kg, ip administered for 9 consecutive days. The test is classed as functional, organism-based. Put shortly:
as §2

Molecules are shown by their SMILES. Activity calls are given as the source filed them. No cut-off for these calls is given here.

Take `O=C(CCCCCCC(=O)Nc1ccccc1)NO` [VORINOSTAT]: the Activity with HL-60 [1] was found to be 12.9%; with MOLT-4 [2] it was 28.4%; in the test on HL-60 [5], 75.6%; in the test with MOLT-4 [6], 71.6%. Besides, in the test on P388 [3], the result was Active. The IC50 with MIA PaCa-2 [4] came out at 2200 nM.
Regarding `O=C(CCCCCCC(=O)N[C@H]1CCN(Cc2ccccc2)C1)NO`, in the test filed under Homo sapiens, the inhibition entry is “inactive”.
Consider `O=C(CCCCC(=O)Nc1ccccc1CN1CC[C@H](O)C1)NO`, for which the inhibition of growth at 10 µM in the test with MCF7 amounted to 26%; in the test on HL-60 [7] it was 29%; in the test on Caco-2, 31%; in the test with COLO 205, 22%; in the test with THP-1, 37%; in the test with MIA PaCa-2 [8], 12%. In addition, the results for the inhibition of growth at 10 µM in the test with MOLT-4 [9], in the test with PC-3 and in the test with A549 were 38%, 15% and 19%, respectively. For the same compound, the inhibition entry in the test listed under Homo sapiens was “Active”.
Regarding `O=C(CCCC(=O)Nc1ccccc1CN1CC[C@H](O)C1)NO`, the inhibition of growth at 10 µM with MCF7 amounted to 5%; in the test with HL-60 [7], 3%; with Caco-2, 1%; with COLO 205 it was 26%; in the test on THP-1, 3%; in the test with MIA PaCa-2 [8], 4%. Also, the values for the inhibition of growth at 10 µM with MOLT-4 [9], with PC-3 and with A549 were 27%, 2% and 5%, respectively. Also, the inhibition entry in the test listed under Homo sapiens is “Active”.
Take `O=C(CCCC(=O)N[C@H]1CCN(Cc2ccccc2)C1)NO`: in the test filed under Homo sapiens, the inhibition result is “inactive”.
Same read-out and setting: with `O=C(CCCCCCC(=O)N[C@@H]1CCN(Cc2ccccc2)C1)NO` the entry was “inactive”; with `O=C(CCCCCCCC(=O)N[C@H]1CCN(Cc2ccccc2)C1)NO`, “inactive”.
With `O=C(CCCCCCCC(=O)Nc1ccccc1CN1CC[C@H](O)C1)NO`, the inhibition of growth at 10 µM with MCF7 is 3%; in the test on HL-60 [7], 6%; in the test with Caco-2, 5%; in the test with COLO 205, 7%; in the test with THP-1, 17%; in the test with MIA PaCa-2 [8], 2%. The inhibition of growth at 10 µM amounted to 30% in the test on MOLT-4 [9], 12% with PC-3 and 5% in the test on A549. The inhibition result in the test filed under Homo sapiens is “Active”.
For `O=C(CCCCC(=O)N[C@@H]1CCN(Cc2ccccc2)C1)NO`, the inhibition entry in the test filed under Homo sapiens is “inactive”.
Consider `O=C(CCCC(=O)N[C@@H]1CCN(Cc2ccccc2)C1)NO`, for which, in the test listed under Homo sapiens, the inhibition result was “inactive”.
The same measure, in the same setting: with `O=C(CCCCC(=O)N[C@H]1CCN(Cc2ccccc2)C1)NO` the entry was “inactive”.
Consider `O=c1[nH]cc(F)c(=O)[nH]1`, for which, in the test on P388 [10], the outcome was Active.
`O=C(CCCCCCCC(=O)N[C@@H]1CCN(Cc2ccccc2)C1)NO`: in the test filed under Homo sapiens, the inhibition result is “inactive”.
